# Screens: PubChem BioAssay, several laboratories
# An excerpt weighted towards active compounds, which were near 2.1% of everything screened.
# INS promoter inh: TRM-6 insulin promoter activity inhibition. TRM-6 cells (human fetal islet line), insulin promoter-eGFP reporter, imaging; reporter expression induced with tamoxifen. inhibition, % at 2 µM. actives 0.9% (n = 130,000). AID 1273;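 active means inhibition above the mean plus 3 SD, with well images judged a real hit on visual review, cut at about 60% in these data, passing the limit was not always enough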
# Arbovirus anti: arbovirus infection inhibition | arbovirus infection cell-based antiviral screen | inhibition, % at 10 µM | actives 0.37% (n = 200,000); in the data active means inhibition above about 30%
# RBBP9 inh: human RBBP9 hydrolase inhibition. actives 0.2% (n = 220,000). recombinant RBBP9, FP-Rh probe fluorescence polarization. O75884. inhibition, % at 7.94 µM;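 active means inhibition above the campaign mean of all tested compounds plus 3 SD, cut at about 14% in these data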;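 further: plate controls were DMSO wells with RBBP9 for no effect and wells lacking RBBP9 protein for full effect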
# Target sequence (O75884 whole entry, looked up): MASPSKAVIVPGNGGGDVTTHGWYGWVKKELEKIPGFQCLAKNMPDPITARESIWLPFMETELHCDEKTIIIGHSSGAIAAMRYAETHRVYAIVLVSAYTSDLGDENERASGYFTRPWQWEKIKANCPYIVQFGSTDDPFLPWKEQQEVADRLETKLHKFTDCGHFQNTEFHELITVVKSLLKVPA
#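 Test system: recombinant human RBBP9. Quantity: 2.5 µM RBBP9 dispensing solution, before mixing. Detection: FP readout at 525/598 nm. Reagent: Serine-hydrolase probe FP-Rh, 375 nM pre-mixing. Measure: % inhibition. Control set: DMSO-treated enzyme wells and wells lacking RBBP9. Buffer or medium: Tris-NaCl-Pluronic buffer, pH 8.0. Times: preincubation 30 min plus labeling 45 min at 25 °C.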
# Autophagy HCS: alters autophagy in cells | MEF GFP-LC3 puncta imaging; test concentration mostly 10 µM | calls only at 10 µM (by protocol) | actives 0.98% (n = 190,000);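 active means percentage of spot-positive cells more than 3 SD above its plate mean, without a fluorescence outlier flag or 80% toxicity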;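 further: spot-positive cell cutoff set from DMSO-treated cells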
# PKD1 kinase inh: PKD1 (human) kinase inhibition. Q15139. PKD1 kinase fluorescence polarization assay. inhibition, % (test concentration not listed). actives 0.056% (n = 200,000). AID 797; in the data active means inhibition above about 50%
# Insulin prom up: MIN6 insulin promoter up-regulation | MIN6 insulin promoter-GFP reporter, high-content imaging; active compounds read high | z-score at 5 µM | actives 0.3% (n = 190,000) | AID 1625;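 active means z-score above 3 at 5 µM with at least 500 cells counted in the well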
# Active calls of the source: *; i = inactive; ? = inconclusive; nt = no result given; + = active, no number.
SMILES,INS promoter inh,Arbovirus anti,RBBP9 inh,Autophagy HCS,PKD1 kinase inh,Insulin prom up
CCCNC(=O)Cn1c(=O)/c(=C\c2ccc(-c3cccc([N+](=O)[O-])c3)o2)s/c1=C\C(=O)C(C)(C)C,-81.5,3.0,-5.1,+,-5.1,1.53
CNC(=O)/C=C1\NC(C)(C)Cc2c1ccc1ccccc21,-54.3,-5.0,-6.3,i,3.5,0.27
CCOc1ccc2[nH]c(=O)c(CN(CCc3ccccc3)C(=O)N3CCOCC3)cc2c1,26.7,-1.4,1.9,i,-4.0,5.49*
COc1ccccc1NC(=O)/C=C1\SCC(=O)N1C,nt,2.5,-1.6,i,5.7,4.67*
CCOc1ccc(C2/C(=C(\O)c3c(C)[nH]c(C(=O)OC)c3C)C(=O)C(=O)N2CCN(C)C)cc1 (stereo not given),30.8,0.0,-8.4,i,9.9,nt
CCN(CC)S(=O)(=O)c1ccc2c3c(cccc13)C(=O)N2,?,-0.4,-1.7,+,20.6,-0.3
CCOC(=O)c1cnn(-c2cc(C)nc3c(-c4ccccc4)cnn23)c1N,-16.7,-4.4,-13.7,i,-9.6,3.62*
Cc1cccc(-c2cc(N)n(-c3ccccc3)n2)c1,nt,-16.6,0.5,i,1.4,0.07
Cc1cc(NC(=O)c2ccc3c(c2)OCCO3)no1,-61.3,-16.0,-3.8,i,-14.8,0.36
O=C(O)CCCCNS(=O)(=O)/C=C/c1ccccc1,nt,8.4,-2.8,i,2.3,-0.02
COC(=O)c1cn(CCOc2ccccc2)c2ccccc12,-78.6,6.0,-5.2,+,-7.1,0.63
COc1cc2[nH]c3c(N4CCN(c5ccccn5)CC4)ncnc3c2cc1OC,-92.9,-13.7,0.1,+,0.1,-1.38
CSc1ccccc1C(=O)NCc1ccc(F)cc1,nt,-2.7,-2.3,i,73.7*,-0.05
Cc1ccccc1CN1CCN(CC(=O)NCCCN2CCN(c3ccc(F)cc3)CC2)C1=O,12.5,-6.9,-4.2,i,-2.5,1.54
Cc1cc(NC(=O)Cn2c(=O)c3c(ncn3CC(C)C)n(Cc3ccccc3)c2=O)no1,3.6,5.1,-0.9,i,1.5,-0.02
Cc1[nH]c2ccccc2c1/C=N/NC(=O)c1cccc([N+](=O)[O-])c1,-46.1,-2.8,8.3,i,-0.6,-0.29
O=C(Cn1cnc2ccccc2c1=O)Nc1ccc(-c2nnc3n2CCCCC3)cc1,92.9*,9.1,-2.4,i,1.6,nt
CC(=O)c1c(C)nc2cc(Cl)ccc2c1N,96.3*,3.2,4.6,i,1.8,0.68
O=C1C=C(O)c2cccc(O)c2C1=O,nt,nt,nt,nt,nt,0.86
C=CCN(c1ccccc1)S(=O)(=O)c1c(C)[nH]c(=O)[nH]c1=O,0.0,-0.2,-2.2,i,4.9,nt
COc1ccc(CNCCc2ccc(Cl)cc2)cc1OCc1ccccc1,nt,-25.9,-7.9,+,-1.9,nt
CC1=NNC(=O)/C1=C\c1cn(-c2ccccc2)nc1-c1ccc(Cl)cc1,26.7,-31.8,-9.8,+,-2.8,0.35
COc1ccc(-c2c(=O)n(OCc3ccccc3[N+](=O)[O-])c3ccccc3[n+]2[O-])c(OC)c1,nt,3.8,-9.1,i,6.3,0.53
CCCCNS(=O)(=O)/C=C/c1ccccc1,30.8,0.0,-4.1,+,1.5,-0.12
Nc1c(C(=O)NC2CCCC2)sc2nc(-c3cccs3)ccc12,-53.1,-1.2,-4.1,i,-8.6,3.89*
SMILES,INS promoter inh,Arbovirus anti,RBBP9 inh,Autophagy HCS,PKD1 kinase inh,Insulin prom up
Cc1ccc(-n2c3nc(=O)[nH]c(=O)c-3cc3c(C)nn(-c4ccccc4)c32)c(C)c1,-26.7,-16.9,3.3,i,1.9,0.16
Cc1ccccc1C(=O)N1CCN(c2ccc(NC(=O)c3ccco3)cc2Cl)CC1,84.6*,-23.1,1.9,i,-9.4,-1.37
Cc1ccc(C2CC(=O)NC(SCc3ccccc3)=C2C#N)o1 (stereo not given),nt,-3.6,6.1,i,-22.3,3.43*
O=Cc1cn(-c2ccccc2)nc1-c1cc2cc(O)ccc2oc1=O,23.6,33.2*,5.0,i,1.5,nt
Cc1ccc(S(=O)(=O)N(CCC(=O)Nc2ccc(OC(F)(F)F)cc2)c2ccccc2)cc1,19.2,-16.5,-2.8,i,-0.8,0.01
CC(=O)c1ccc(N2CCN(C(=O)C3CCC3)CC2)cc1,24.1,-0.3,1.3,+,0.7,1.95
CCc1nc2oc3cc(OC)ccc3c(=O)c2c(=O)n1Cc1ccccc1,66.7*,12.5,7.7,i,1.5,0.65
Cc1cc(NC(=O)c2noc3c2CCCC3)no1,9.4,3.6,-6.0,+,-14.7,0.35
COc1ccccc1N1CCN(CC(=O)Nc2ccc(Cl)c(C(F)(F)F)c2)CC1,-9.3,-25.8,3.9,i,10.2,-0.9
N#CC1=C(SCC(=O)Nc2ccccc2)NC(=O)CC1c1ccco1 (stereo not given),25.0,-21.4,-4.3,+,-3.4,nt
COc1ccc(-c2cc(C(F)(F)F)c(C#N)c(=O)[nH]2)cc1,nt,nt,-11.5,nt,nt,-0.46
CCOC(=O)c1ccc(NCCOC)c([N+](=O)[O-])c1,nt,2.2,-3.9,+,-6.2,-1.76
c1ccc(C(c2ccccc2)c2noc(CN3CCN(CC4CC4)CC3)n2)cc1,nt,-17.5,-6.0,i,7.7,-0.58
COc1ccc(-c2noc(CCC(=O)NCCCN3CCC(Cc4ccccc4)CC3)n2)cc1,-48.6,-24.6,-1.9,+,-3.2,-1.8
O=C(O)CCS(=O)(=O)c1ccccc1Cl,nt,-1.5,-5.6,i,-2.0,0.55
COCC1CCCN(Cc2nc(C(c3ccccc3)c3ccccc3)no2)C1 (stereo not given),nt,-4.9,-2.1,+,-2.7,0.12
CCCCCCCCCCCC(=O)NC(C(=O)O)C(O)c1ccccc1 (stereo not given),nt,31.6*,3.3,i,3.6,0.24
CC(C)c1cc(C(N)=O)c(NC(=O)C2CCC2)s1,81.2*,-9.7,-7.2,i,-1.3,nt
CNC(=O)C1(C)C=CCN1C(=O)c1ccccc1 (stereo not given),0.0,1.6,-7.5,i,-6.9,-0.42
O=C(Oc1ccc2c(=O)c(Cl)coc2c1)c1ccncc1,81.8*,-1.9,2.4,i,-1.1,-0.11
O=C(Nc1ccc(O)c2c(=O)cc(-c3ccccc3Cl)oc12)c1cccc(Cl)c1,-59.1,-19.7,-4.5,i,-3.4,1.19
CCn1c(SCC(=O)Nc2cc(C)on2)nc2sc3c(c2c1=O)CCCC3,52.4,-18.6,1.7,+,-0.1,0.32
Cc1cc(=O)oc2cc(OCC(=O)N/N=C/c3cc([N+](=O)[O-])ccc3O)ccc12,nt,-12.5,1.7,i,-11.1,-0.23
COc1ccccc1NS(=O)(=O)c1cc([N+](=O)[O-])ccc1N/N=C/c1c(C)[nH]c2ccccc12,-260.0,-9.4,9.2,i,-9.3,nt
COc1ccc(CN=Cc2c(O)[nH]c3ccccc23)cc1,-83.3,19.5,-4.5,i,-9.1,0.42
